Legend:
[1] = target: Voltage-gated inwardly rectifying potassium channel KCNH2 (Homo sapiens, UniProt Q12809); experiment: Displacement of [3H]dofetilide from human ERG channel expressed in HEK293 cells after 60 mins by liquid scintillation counting method; type: cell-based
Nociceptin receptor [2] = target: T1, Nociceptin receptor (Homo sapiens, UniProt P41146); experiment: Displacement of [3H]N/OFQ from human NOP receptor expressed in HEK293 cells after 45 mins by scintillation proximity assay; type: cell-based
Method in brief: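 HEK-293 membranes bearing recombinant hNOP receptor (8.3 μg) were incubated at 25 °C for 45 min with 0.4 nM [3H]N/OFQ and WGA-SPA beads. Buffer was 50 mM HEPES, pH 7.4, with 10 mM MgCl2 and 1 mM EDTA. Six concentrations, 10⁻¹¹–10⁻⁵ M, were run in duplicate; NSB with 1 μM N/OFQ. IC50 by nonlinear regression; Ki = IC50/(1+[L]/KD), KD 0.135 nM.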

Mu-type opioid receptor = Mu-type opioid receptor (Homo sapiens, UniProt P35372); experiment: Displacement of [3H]DAMGO from human mu opioid receptor expressed in CHOK1 cells after 45 mins by scintillation proximity assay; type: cell-based, CHO-K1
[3] = Half life in human liver microsomes at 1 uM by HPLC-MS/MS analysis; type: ADME
Method in brief: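 Substrate at 1.0 μM was incubated at 37 °C in pooled human liver microsomes (1.0 mg/mL protein) with 3.3 mM MgCl2, 0.1 M NaKHPO4 (pH 7.4) and an NADPH-regenerating system.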

HEK293 = experiment: Selectivity ratio of Ki for human mu opioid receptor expressed in CHOK1 cells to Ki for human NOP receptor expressed in HEK293 cells; type: cell-based
Nociceptin receptor [4] = target: T1, Nociceptin receptor; experiment: Antagonist activity at human NOP receptor expressed in HEK293 cells assessed as inhibition of N/OFQ-induced [35S]GTPgammaS binding after 1.5 hrs by scintillation proximity assay; type: functional, cell-based
Method in brief: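 Membranes from HEK-293 cells expressing hNOP receptor were incubated 1.5 h at 25 °C with 10 nM N/OFQ, 400 pM [35S]GTPγS, 5 μM GDP and WGA-SPA beads. Buffer was 20 mM HEPES, 100 mM NaCl, 5 mM MgCl2 and 1 mM EDTA, pH 7.4. Six compound concentrations from 0.1 nM to 10 μM were run in duplicate. Basal binding was measured without ligands; NSB with 10 μM unlabeled GTPγS. Read by scintillation counting; IC50 derived.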

hERG (KCNH2) = hERG (KCNH2) (Homo sapiens, UniProt Q12809); experiment: Displacement of [3H]dofetilide from human ERG channel expressed in HEK293 cells at 1 uM after 60 mins by liquid scintillation counting method; type: cell-based; conditions: HEK293 cells that express hERG, probe [3H]dofetilide
Chain of hERG (KCNH2) (Q12809 whole entry): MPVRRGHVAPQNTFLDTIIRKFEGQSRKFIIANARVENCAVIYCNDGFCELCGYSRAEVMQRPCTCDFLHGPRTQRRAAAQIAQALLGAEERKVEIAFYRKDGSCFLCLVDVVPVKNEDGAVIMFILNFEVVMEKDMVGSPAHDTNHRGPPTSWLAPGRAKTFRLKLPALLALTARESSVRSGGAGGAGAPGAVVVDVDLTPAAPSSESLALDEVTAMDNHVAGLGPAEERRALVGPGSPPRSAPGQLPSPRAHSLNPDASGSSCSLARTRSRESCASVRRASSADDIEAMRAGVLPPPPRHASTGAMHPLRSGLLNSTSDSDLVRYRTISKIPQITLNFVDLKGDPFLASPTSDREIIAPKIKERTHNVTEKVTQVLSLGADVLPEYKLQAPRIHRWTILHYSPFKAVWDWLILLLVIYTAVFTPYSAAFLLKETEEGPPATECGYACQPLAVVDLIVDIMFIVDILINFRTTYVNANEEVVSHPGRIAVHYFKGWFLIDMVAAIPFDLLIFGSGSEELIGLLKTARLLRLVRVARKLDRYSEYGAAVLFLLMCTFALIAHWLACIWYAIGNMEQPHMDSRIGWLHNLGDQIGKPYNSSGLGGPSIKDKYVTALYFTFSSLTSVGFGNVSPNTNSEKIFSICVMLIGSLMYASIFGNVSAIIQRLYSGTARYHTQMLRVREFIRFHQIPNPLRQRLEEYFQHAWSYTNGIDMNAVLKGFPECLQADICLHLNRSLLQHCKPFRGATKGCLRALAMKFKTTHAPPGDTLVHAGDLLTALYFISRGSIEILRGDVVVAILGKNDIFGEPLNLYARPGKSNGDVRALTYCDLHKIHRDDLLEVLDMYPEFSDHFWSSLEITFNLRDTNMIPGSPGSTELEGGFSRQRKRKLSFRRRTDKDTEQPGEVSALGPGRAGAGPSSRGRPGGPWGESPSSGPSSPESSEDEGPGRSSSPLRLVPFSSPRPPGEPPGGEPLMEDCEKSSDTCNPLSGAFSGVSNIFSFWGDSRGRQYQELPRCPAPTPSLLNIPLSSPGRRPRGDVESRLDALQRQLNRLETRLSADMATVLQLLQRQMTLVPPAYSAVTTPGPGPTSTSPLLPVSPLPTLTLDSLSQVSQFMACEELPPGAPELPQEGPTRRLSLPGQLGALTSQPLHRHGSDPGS

Chain of Voltage-gated inwardly rectifying potassium channel KCNH2 (Q12809 whole entry): as above
T1 sequence (P41146 whole entry): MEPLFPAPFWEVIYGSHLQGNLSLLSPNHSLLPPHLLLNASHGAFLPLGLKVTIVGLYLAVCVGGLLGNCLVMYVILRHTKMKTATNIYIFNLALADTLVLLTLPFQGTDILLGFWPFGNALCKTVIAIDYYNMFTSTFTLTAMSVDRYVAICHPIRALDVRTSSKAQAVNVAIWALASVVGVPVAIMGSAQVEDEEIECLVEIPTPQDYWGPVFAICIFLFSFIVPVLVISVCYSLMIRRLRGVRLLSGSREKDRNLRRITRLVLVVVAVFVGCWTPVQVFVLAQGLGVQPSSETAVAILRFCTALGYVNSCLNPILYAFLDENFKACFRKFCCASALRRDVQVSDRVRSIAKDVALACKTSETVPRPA
Chain of Mu-type opioid receptor (P35372 whole entry): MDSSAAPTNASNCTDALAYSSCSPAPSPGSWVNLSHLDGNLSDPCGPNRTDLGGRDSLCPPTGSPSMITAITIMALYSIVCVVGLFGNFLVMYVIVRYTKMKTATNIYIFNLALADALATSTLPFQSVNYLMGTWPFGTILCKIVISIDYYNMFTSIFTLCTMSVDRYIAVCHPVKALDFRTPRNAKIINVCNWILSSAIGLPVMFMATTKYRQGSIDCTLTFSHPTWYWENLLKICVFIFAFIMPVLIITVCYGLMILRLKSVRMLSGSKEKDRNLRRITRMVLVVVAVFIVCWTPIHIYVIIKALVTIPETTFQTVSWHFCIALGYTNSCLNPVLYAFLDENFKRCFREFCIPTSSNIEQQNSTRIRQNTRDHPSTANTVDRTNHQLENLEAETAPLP

| SMILES | IC50 [1] | Ki (Nociceptin receptor [2]) | Ki (Mu-type opioid receptor) | half-life at 1 µM [3] | Ratio Ki (HEK293) | IC50 (Nociceptin receptor [4]) | inhibition at 1 h, 1 µM (hERG (KCNH2)) |
| --- | --- | --- | --- | --- | --- | --- | --- |
| Cc1cc(F)ccc1C1CCN(CC2Cc3ccccc3CN2)CC1 (stereo not drawn) | 200 nM | 3.56 nM | 342 nM | 6.9 min | 96.1 | 58.8 nM |  |
| c1ccc2c(c1)CCC(CN1CCC3(CCc4ccccc43)CC1)C2 (stereo not drawn) |  | 5.55 nM | 289 nM |  | 52.1 | 683 nM | 71% |
| Oc1ccc(Cl)c2c1CNC(CN1CCC3(CCc4ccccc43)CC1)C2 (stereo not drawn) |  | 2.2 nM | 68.8 nM | 15.3 min |  | 21.3 nM |  |
| c1ccc2c(c1)CC(CN1CCC3(CCc4ccccc43)CC1)CO2 (stereo not drawn) | 1500 nM | 5.65 nM | 49.1 nM | 3.1 min | 8.69 | 122 nM |  |
| NC(=O)N1Cc2ccccc2CC1CN1CCC2(CCc3ccccc32)CC1 (stereo not drawn) |  | 18.1 nM | 108 nM |  | 5.97 |  |  |
| Oc1cccc2c1CNC(CN1CCC3(CCc4ccccc43)CC1)C2 (stereo not drawn) | 940 nM | 2.4 nM | 288 nM | 12.2 min | 120 | 53.9 nM |  |
| O=C(C1Cc2ccccc2CN1)N1CCC2(CCc3ccccc32)CC1 (stereo not drawn) |  | > 250 nM | > 450 nM |  |  |  |  |
| Oc1ccc(Br)c2c1CNC(CN1CCC3(CCc4ccccc43)CC1)C2 (stereo not drawn) |  | 1.74 nM | 139 nM | 9.6 min |  | 35.1 nM |  |
| c1ccc2c(c1)CNC(CN1CCC3(CCc4ccccc43)CC1)C2 (stereo not drawn) | > 1500 nM | 8.5 nM | 225 nM | 6.6 min | 26.5 | 248 nM |  |
| Cc1cc(F)ccc1C1CCN(CC2Cc3c(Cl)ccc(O)c3CN2)CC1 (stereo not drawn) | 970 nM | 3.03 nM | > 450 nM | 21.6 min | > 143 | 28.7 nM |  |
| CN1Cc2ccccc2CC1CN1CCC2(CCc3ccccc32)CC1 (stereo not drawn) |  | 18.9 nM | 58.2 nM |  | 3.08 |  |  |
| CC(=O)N1Cc2ccccc2CC1CN1CCC2(CCc3ccccc32)CC1 (stereo not drawn) | 500 nM | 29.8 nM | 74.4 nM |  | 2.5 |  |  |
| Oc1ccc2c(c1)CC(CN1CCC3(CCc4ccccc43)CC1)NC2 (stereo not drawn) |  | 10.2 nM | 392 nM | 18 min |  | 227 nM |  |
| CN1C(=O)c2ccccc2CC1CN1CCC2(CCc3ccccc32)CC1 (stereo not drawn) | 6960 nM | > 250 nM | 231 nM |  | < 0.924 |  |  |
